From ChEMBL document CHEMBL1781939, “Triterpene and sterol derivatives from the roots of Breynia fruticosa” (J Nat Prod, 2011)

Assays:
Assay type in all cases: functional, cell-based
A549 = assay: Cytotoxicity against human A549 cells after 48 hrs by MTT assay; conditions: A549, 48 h
Method in brief: (§1)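 Cells grown in DMEM with 10% FBS, 5% CO2, 37 °C. Adherent lines plated and left to attach 12 h before dosing; suspension HL-60 plated immediately before dosing; starting density 1 × 10^5 cells/mL. Treated with 0.064, 0.32, 1.6, 8 and 40 μM in triplicate for 48 h; cisplatin as positive control. Viability by MTT; IC50 by Reed–Muench method.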

MCF7 = assay: Cytotoxicity against human MCF7 cells after 48 hrs by MTT assay; conditions: MCF7, 48 h; method in brief: as §1
SMMC-7721 = assay: Cytotoxicity against human SMMC7721 cells after 48 hrs by MTT assay; conditions: SMMC-7721, 48 h; method in brief: as §1
SW480 = assay: Cytotoxicity against human SW480 cells after 48 hrs by MTT assay; conditions: SW480, 48 h; method in brief: as §1
HL-60 = assay: Cytotoxicity against human HL60 cells after 48 hrs by MTT assay; conditions: HL-60, 48 h; method in brief: as §1

Row | SMILES | IC50 (A549) | IC50 (MCF7) | IC50 (SMMC-7721) | IC50 (SW480) | IC50 (HL-60)
1 | C=C(C)[C@@H]1CC[C@]2(C(=O)O)CC[C@]34C(=O)O[C@]5(CC[C@@H]3[C@@H]12)[C@@]4(C)CC[C@]12O[C@]51[C@@H](C)CC2(C)C [BREYNCEANOTHANOLIC ACID] | 14.5 µM | 12.7 µM | 14.3 µM | 20 µM | 10.2 µM
2 | C=C(C)[C@@H]1CC[C@]2(C(=O)O)CC[C@]3(C)[C@H](CC[C@@H]4[C@@]5(C)[C@H](C(=O)O)[C@H](O)C(C)(C)[C@@H]5CC[C@]43C)[C@@H]12 [EPICEANOTHIC ACID] | > 40 µM | > 40 µM | > 40 µM | > 40 µM | > 40 µM
3 | C=C(CC[C@@H](CO)[C@H]1CC[C@H]2C3=CC[C@H]4[C@H](C)[C@@H](O)[C@H](O)C[C@]4(C)[C@H]3CC[C@]12C)C(C)C [FRUTICOSIDE A] | 15.7 µM | 15.4 µM | 18.5 µM | 18.4 µM | 3 µM
4 | C=C(CC[C@@H](C(=O)O)[C@H]1CC[C@H]2C3=CC[C@H]4[C@H](C)[C@@H](O)[C@H](O)C[C@]4(C)[C@H]3CC[C@]12C)C(C)C [FRUTICOSIDE B] | > 40 µM | > 40 µM | > 40 µM | > 40 µM | > 40 µM
5 | C=C(CC[C@@H](C(=O)O)[C@H]1CC[C@H]2C3=CC[C@H]4[C@H](C)[C@@H](O[C@@H]5O[C@@H](C)[C@H](O)[C@@H](O)[C@@H]5O)[C@H](O)C[C@]4(C)[C@H]3CC[C@]12C)C(C)C [FRUTICOSIDE C] | > 40 µM | > 40 µM | > 40 µM | > 40 µM | > 40 µM
6 | C=C(CC[C@@H](C(=O)O)[C@H]1CC[C@H]2C3=CC[C@H]4[C@H](C)[C@@H](O[C@@H]5O[C@@H](C)[C@H](O)[C@@H](O)[C@@H]5O)[C@H](OC(C)=O)C[C@]4(C)[C@H]3CC[C@]12C)C(C)C [FRUTICOSIDE D] | > 40 µM | > 40 µM | > 40 µM | > 40 µM | > 40 µM
7 | C=C(CC[C@@H](C(=O)O)[C@H]1CC[C@H]2C3=CC[C@H]4[C@H](C)[C@@H](O[C@@H]5O[C@@H](C)[C@H](O)[C@@H](O)[C@H]5O)[C@H](OC(C)=O)C[C@]4(C)[C@H]3CC[C@]12C)C(C)C [FRUTICOSIDE E] | > 40 µM | > 40 µM | > 40 µM | > 40 µM | > 40 µM
8 | C=C(CC[C@@H](C(=O)S)[C@H]1CC[C@H]2C3=CC[C@H]4[C@H](C)[C@@H](O[C@@H]5O[C@@H](C)[C@H](O)[C@@H](O)[C@@H]5O)[C@H](OC(C)=O)C[C@]4(C)[C@H]3CC[C@]12C)C(C)C [FRUTICOSIDE F] | > 40 µM | > 40 µM | > 40 µM | > 40 µM | > 40 µM
9 | C/C=C(/CC[C@@H](C(=O)S)[C@H]1CC[C@H]2C3=CC[C@H]4[C@H](C)[C@@H](O[C@@H]5O[C@@H](C)[C@H](O)[C@@H](O)[C@@H]5O)CC[C@]4(C)[C@H]3CC[C@]12C)C(C)C [FRUTICOSIDE G] | > 40 µM | > 40 µM | > 40 µM | > 40 µM | > 40 µM
10 | C=C(C)[C@@H]1CC[C@]2(C(=O)O)CC[C@]3(C)[C@H](CC[C@@H]4[C@@]5(C)[C@H](C=O)[C@H](O)C(C)(C)[C@@H]5CC[C@]43C)[C@@H]12 [ZIZYBERANALIC ACID] | > 40 µM | > 40 µM | > 40 µM | > 40 µM | > 40 µM
